The text below walks through data of ChEMBL document CHEMBL1137646, “Intracellular metabolism and persistence of the anti-human immunodeficiency virus activity of 2',3'-didehydro-3'-deoxy-4'-ethynylthymidine, a novel thymidine analog” (Antimicrob Agents Chemother, 2007).

Data set [1] deals with CCRF-CEM. As to the kind of experiment: Drug metabolism in human CEM cells assessed as radioactive zidovudine triphosphate accumulation at 2 uM after 2 hrs assessed per 10^6 cells. In kind it is ADME, cell-based. In short, it runs like this:
(§1)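 CEM cells (2 x 10^7/ml) in RPMI 1640 with 10% dialyzed FBS were incubated at 37°C with 2 µM [3H]analog (75 mCi/mmol) and harvested at 2, 4, 8, 12, 16 and 24 h. Cells were washed in ice-cold PBS with 20 µM dipyridamole and extracted with 15% TCA. Neutralized extracts were separated on a Partisil SAX column with an H2O to 300 mM potassium phosphate gradient and radiometric detection, reported as pmol/10^6 cells, mean ± SD of three experiments.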

Data set [2] deals with CCRF-CEM. The experiment in a line: Drug metabolism in human CEM cells assessed as radioactive 2', 3'-didehydro-3'-deoxy-4'-ethynylthymidine triphosphate accumulation at 2 uM assessed per 10^6 cells. In kind it is ADME, cell-based. The settings on record: TDE = time-dependent effect. The procedure, abridged:
as §1

The subject of data set [3] is CCRF-CEM. As to the kind of experiment: Drug metabolism in human CEM cells assessed as radioactive stavudine monophosphate accumulation at 2 uM assessed per 10^6 cells. It is filed as ADME, cell-based. The settings on record: TDE = time-dependent effect. In short, it runs like this:
as §1

The subject of data set [4] is CCRF-CEM. The experiment in a line: Drug metabolism in human CEM cells assessed as radioactive zidovudine diphosphate accumulation at 2 uM after 2 hrs assessed per 10^6 cells. In kind it is ADME, cell-based. In short, it runs like this: as §1
Data set [5] relates to CCRF-CEM. The experiment in a line: Drug metabolism in human CEM cells assessed as radioactive 2', 3'-didehydro-3'-deoxy-4'-ethynylthymidine diphosphate accumulation at 2 uM assessed per 10^6 cells. It is filed as ADME, cell-based. The settings on record: TDE = time-dependent effect. The procedure, abridged:
as §1

The subject of data set [6] is CCRF-CEM. The experiment in a line: Stability in human CEM cells assessed as intracellular radioactive triphosphate metabolite accumulation at 2 uM incubated for 24 hrs measured after 24 hrs of compound removal assessed per 10^6 cells. In kind it is ADME, cell-based. The procedure, abridged:
(§2)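 CEM cells were loaded with 2 µM [3H]analog (75 mCi/mmol) for 24 h, washed, and resuspended in drug-free medium. Intracellular metabolites were then measured by SAX-HPLC with radiometric detection at 0, 2, 4, 8, 12 and 24 h after removal. Values are pmol/10^6 cells, mean ± SD of three experiments.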

For data set [7], the system named is CCRF-CEM. The experiment in a line: Drug metabolism in human CEM cells assessed as radioactive 2', 3'-didehydro-3'-deoxy-4'-ethynylthymidine monophosphate accumulation at 2 uM after 12 hrs assessed per 10^6 cells. In kind it is ADME, cell-based. In short, it runs like this:
as §1

The subject of data set [8] is Human immunodeficiency virus 1. The experiment in a line: Antiviral activity against 0.1 MOI HIV1 3B infected in human TZM-b1 cells assessed as inhibition of viral replication after 24 hrs by luciferase assay. In kind it is functional, organism-based. The procedure, abridged:
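TZM-bl cells in phenol red-free RPMI 1640 were infected with HIV-1 IIIB (MOI 0.1) at the time of adding drug at various concentrations, and drug and virus stayed together for 24 h. Lysate luciferase was measured with uninfected background subtracted, in quintuple wells. Inhibition was the mean signal relative to drug-free infected cells.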

Data set [9] has as its system CCRF-CEM. The experiment in a line: Drug metabolism in human CEM cells assessed as radioactive zidovudine monophosphate accumulation at 2 uM after 2 hrs assessed per 10^6 cells. It is filed as ADME, cell-based. In short, it runs like this: as §1
The test system of data set [10] is CCRF-CEM. As to the kind of experiment: Drug metabolism in human CEM cells assessed as radioactive stavudine diphosphate accumulation at 2 uM assessed per 10^6 cells. It is filed as ADME, cell-based. The conditions noted are these: TDE = time-dependent effect. The procedure, abridged: as §1
Data set [11] deals with Human immunodeficiency virus 1. The experiment in a line: Antiviral activity against 0.1 MOI HIV1 3B infected in human TZM-b1 cells assessed as inhibition of viral replication at 0.22 uM after 24 hrs by luciferase assay. It is filed as functional. The settings on record: Human immunodeficiency virus 1, 3B, TZM-b1, 24 h. In short, it runs like this:
(§3)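 TZM-bl cells were plated at 0.5 x 10^4 per well in phenol red-free RPMI 1640 and allowed to adhere 15-18 h at 37°C. After a medium change, drug was added with quintuple wells per concentration, and cells were infected at the same time with HIV-1 IIIB at MOI 0.1. After 24 h, cells were lysed and luciferase was read minus the uninfected background. Values are percentage of mean luminescence in drug-free wells.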

For data set [12], the system named is CCRF-CEM. The experiment in a line: Drug metabolism in human CEM cells assessed as radioactive zidovudine diphosphate accumulation at 2 uM assessed per 10^6 cells. In kind it is ADME, cell-based. The settings on record: TDE = time-dependent effect. In short, it runs like this:
as §1

Data set [13] concerns CCRF-CEM. The experiment in a line: Drug metabolism in human CEM cells assessed as radioactive 2', 3'-didehydro-3'-deoxy-4'-ethynylthymidine triphosphate accumulation at 2 uM after 12 hrs assessed per 10^6 cells. In kind it is ADME, cell-based. The procedure, abridged: as §1
Data set [14] deals with Human immunodeficiency virus 1. The experiment in a line: Antiviral activity against 0.1 MOI HIV1 3B in 24 hrs pretreated human TZM-b1 cells infected 24 hrs post drug removal assessed as inhibition of viral replication at 0.04 to 0.22 uM measured 24 hrs postinfection by luciferase assay. It is filed as functional, organism-based. The procedure, abridged: (§4)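 TZM-bl cells were plated in phenol red-free RPMI 1640, allowed to adhere 15–18 h at 37°C, then exposed to a range of drug concentrations for 24 h. Medium was changed to remove extracellular drug, and cells were infected with HIV-1 IIIB (MOI 0.1) at 0, 24 or 48 h after removal. Luciferase was read 24 h post-infection with uninfected-cell background subtracted, in quintuple wells, and expressed relative to no-drug wells.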

Data set [15] relates to CCRF-CEM. The experiment in a line: Drug metabolism in human CEM cells assessed as radioactive stavudine triphosphate accumulation at 2 uM assessed per 10^6 cells. In kind it is ADME, cell-based. The settings on record: TDE = time-dependent effect. In short, it runs like this:
as §1

Data set [16] has as its system CCRF-CEM. As to the kind of experiment: Drug metabolism in human CEM cells assessed as radioactive 2', 3'-didehydro-3'-deoxy-4'-ethynylthymidine diphosphate accumulation at 2 uM after 12 hrs assessed per 10^6 cells. It is filed as ADME, cell-based. In short, it runs like this: as §1
Data set [17] deals with CCRF-CEM. As to the kind of experiment: Drug metabolism in human CEM cells assessed as radioactive 2', 3'-didehydro-3'-deoxy-4'-ethynylthymidine monophosphate accumulation at 2 uM assessed per 10^6 cells. The settings on record: TDE = time-dependent effect. It is filed as ADME, cell-based. The procedure, abridged: as §1
Data set [18] concerns Human immunodeficiency virus 1. The experiment in a line: Antiviral activity against 0.1 MOI HIV1 3B infected in human TZM-b1 cells assessed as inhibition of viral replication at 0.02 uM after 24 hrs by luciferase assay. In kind it is functional. The conditions noted are these: Human immunodeficiency virus 1, 3B, TZM-b1, 24 h. The procedure, abridged: as §3
For data set [19], the system named is Human immunodeficiency virus 1. The experiment in a line: Antiviral activity against 0.1 MOI HIV1 3B in 24 hrs pretreated human TZM-b1 cells infected 48 hrs post drug removal assessed as inhibition of viral replication at 0.04 to 0.22 uM measured 24 hrs postinfection by luciferase assay. In kind it is functional, organism-based. The procedure, abridged:
as §4

Data set [20] deals with CCRF-CEM. The experiment in a line: Stability in human CEM cells assessed as intracellular radioactive phosphorylated metabolite accumulation at 2 uM incubated for 24 hrs measured after 8 hrs of compound removal assessed per 10^6 cells. In kind it is ADME, cell-based. The procedure, abridged:
as §2

Data set [21] concerns Human immunodeficiency virus 1. As to the kind of experiment: Antiviral activity against 0.1 MOI HIV1 3B infected in human TZM-b1 cells assessed as inhibition of viral replication at 0.18 uM after 24 hrs by luciferase assay. In kind it is functional. The conditions noted are these: Human immunodeficiency virus 1, 3B, TZM-b1, 24 h. In short, it runs like this:
as §3

In data set [22] the test system is CCRF-CEM. The experiment in a line: Drug metabolism in human CEM cells assessed as radioactive zidovudine monophosphate accumulation at 2 uM assessed per 10^6 cells. It is filed as ADME, cell-based. The conditions noted are these: TDE = time-dependent effect. The procedure, abridged:
as §1

Data set [23] deals with CCRF-CEM. The experiment in a line: Drug metabolism in human CEM cells assessed as radioactive zidovudine triphosphate accumulation at 2 uM assessed per 10^6 cells. In kind it is ADME, cell-based. The conditions noted are these: TDE = time-dependent effect. The procedure, abridged: as §1
In data set [24] the test system is Human immunodeficiency virus 1. The experiment in a line: Antiviral activity against 0.1 MOI HIV1 3B infected in human TZM-b1 cells assessed as inhibition of viral replication at 0.13 uM after 24 hrs by luciferase assay. It is filed as functional. The settings on record: Human immunodeficiency virus 1, 3B, TZM-b1, 24 h. In short, it runs like this:
as §3

Substrate in data set [25]: Cc1cn([C@H]2C[C@H](N=[N+]=[N-])[C@@H](CO)O2)c(=O)[nH]c1=O
The settings on record: Homo sapiens; H9.

Substrate in data set [26]: Cc1cn([C@H]2C[C@H](N=[N+]=[N-])[C@@H](CO)O2)c(=O)[nH]c1=O
The settings on record: Homo sapiens; H9. The source holds these as a separate data set.

The source made the active and inactive calls. No cut-off for these calls is given here.

Turning to `Cc1cn([C@H]2C[C@H](N=[N+]=[N-])[C@@H](CO)O2)c(=O)[nH]c1=O` [ZIDOVUDINE], the Activity with CCRF-CEM [1] is on record as 90 pmol; in the data set on CCRF-CEM [2], “tde”; in the data set with CCRF-CEM [3], “tde”; in the data set on CCRF-CEM [4] it was 90 pmol; with CCRF-CEM [5] it was “tde”; in the data set with CCRF-CEM [7], 18 pmol. Moreover, the Activity in the data set on CCRF-CEM [9] is 90 pmol; in the data set on CCRF-CEM [10], “tde”; in the data set on CCRF-CEM [12], “tde”; with CCRF-CEM [13], 18 pmol; with CCRF-CEM [15], “tde”; in the data set with CCRF-CEM [16], 18 pmol. The Activity result with CCRF-CEM [17], in the data set with CCRF-CEM [22] and with CCRF-CEM [23] was “tde” throughout. Besides, the values for the Stability in the data set with CCRF-CEM [6] and in the data set with CCRF-CEM [20] were 0.14 pmol and 2.33 pmol, respectively. The inhibition entry in [8] is “Dose-dependent effect”. For the same molecule, the inhibition at 0.22 µM in data set [11] worked out at 50%. Also, the inhibition entry in data set [14] and in [19] was “inactive” each time. The inhibition at 0.02 µM in data set [18] is 50%. Besides, in data set [21], the inhibition at 0.18 µM was 50%. Further, the inhibition at 0.13 µM in data set [24] stood at 50%.

B1: Thymidine kinase, cytosolic (Homo sapiens), P04183 (protein)
chain: MSCINLPTVLPGSPSKTRGQIQVILGPMFSGKSTELMRRVRRFQIAQYKCLVIKYAKDTRYSSSFCTHDRNTMEALPACLLRDVAQEALGVAVIGIDEGQFFPDIVEFCEAMANAGKTVIVAALDGTFQRKPFGAILNLVPLAESVVKLTAVCMECFREAAYTKRLGTEKEVEVIGGADKYHSVCRLCYFKKASGQPAGPDNKENCPVPGKPGEAVAARKLFAPQQILQCSPAN
As for B1, the Km in data set [25] is 2.9 µM; in data set [26], 3 µM.
